“And” between values parts separate entries of the source, which are not always exact repeats. Equal entries are not always repeated.
Tests used:
Format in all cases: in vivo, human
[1] = test system: selected advanced solid tumors; experiment: Phase 1b efficacy; settings: for ORR, % (95% CI) / ir-ORR, % (95% CI): confirmed
Outline: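 Oral test compound 200–400 mg QD plus anti-PD-1 antibody 2 mg/kg IV Q3W in patients with measurable or evaluable disease. Investigator assessed best response per RECIST v1.1, with immune-related response also evaluated. ORR used confirmed responses with two-sided 95% CI (Clopper–Pearson exact binomial). All patients receiving ≥1 dose were analysed. PD-L1 status came from screening tissue tested locally.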

[2] = test system: PD-1/PD-L1 inhibitor-refractory advanced solid tumors; experiment: Phase 2 efficacy; settings: PD-1/PD-L1 IR
Outline: (§1)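 Oral test compound 300 mg QD plus anti-PD-1 antibody 200 mg IV Q3W. PD-1/PD-L1 IR cohort: progression on anti-PD-1/PD-L1 (RECIST or irRC). prOVCA cohort: progression ≤6 months after ≥4 platinum cycles. PDA cohort: ≥1 prior systemic line. Investigator assessed best response per RECIST v1.1 and irRC. ORR used confirmed responses with Clopper–Pearson 95% CI; all dosed patients. Screening tissue was profiled for MSI/MMR, TMB and gene expression.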

[3] = test system: platinum-resistant ovarian cancer (prOVCA); experiment: Phase 2 efficacy
Outline: as §1

[4] = Phase 2 plasma pharmacokinetics of ARRY-382 and metabolites; settings: for RAUC (accumulation ratio), geometric mean (geometric %CV) / Ctrough, geometric mean (geometric %CV) / RCmax (accumulation ratio), geometric mean (geometric %CV): Cycle 2 day 1, 300 mg; for AUC(0-t) / AUC / Cmax / Tmax: human, plasma, oral, 300 mg; for AUC(0-t): AUClast; for AUC(0-t) / AUC / Cmax: geometric mean (geometric %CV); for AUC: AUCtau; for Tmax: median (range)
Outline: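 Blood was collected for plasma test compound and its N-oxide, N-desmethyl and sulfate metabolites. Trough samples were taken ≤120 min before the oral dose on cycle 1 day 15 and day 1 of cycles 3–6. Doses were 200–400 mg QD in Phase 1b and 300 mg QD in Phase 2. Non-compartmental parameters were estimated per patient in the PK set, reported as geometric mean (geometric %CV) and Tmax as median (range).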

[5] = test system: CSF-1R; experiment: Phase 1b pharmacodynamic biomarkers
Outline: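 Blood was drawn for serum CSF-1 and CTX, plus serum osteoprotegerin and non-classical monocytes in Phase 2. Urine was collected for NTX. Samples were taken pre-dose on cycle 1 days 1, 8 and 15, on day 1 of later cycles and at discontinuation. Mean change on cycle 1 day 15 versus cycle 1 day 1 was summarized descriptively, with outliers excluded.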

[6] = Cycle 1 day 1, PD-1/PD-L1 IR, n = 18
[7] = Cycle 2 day 1, PD-1/PD-L1 IR, n = 6

## Cc1cccc(Cn2nc(C3CC3)c3c(NC(=O)c4cnc5cc(OCCN6CCN(C)CC6)ccn45)cccc32)n1 [ARRY-382]
[1]; 200-mg cohort
  Median OS: 14.7 [95% CI, 5.2–not reached (NR)] months
  Median PFS: 4.7 (95% CI, 1.4–33.1) months
  Median irPFS per irRC: 3.0 (95% CI, 1.4–16.1) months
[1]; 200-mg cohort, 1 patient with MSI-High PDA
  DOR of confirmed PR: 29.2 months
[1]; 300-mg cohort
  Median OS: 6.5 (95% CI, 1.0–NR) months
  Median PFS: 2.3 (95% CI, 1.3–5.7) months
  Median irPFS per irRC: 2.5 (95% CI, 1.4–7.1) months
[1]; 300-mg cohort, 1 patient with ovarian cancer
  DOR of confirmed PR: 3.1 months
[1]; 400-mg cohort
  Median OS: 7.4 (95% CI, 2.1–14.1) months
  Median PFS: 1.4 (95% CI, 0.5–2.6) months
  Median irPFS per irRC: 1.3 (95% CI, 0.5–1.5) months
[1]; ARRY-382 200 mg, N = 6
  Best overall response: CR: 0 (0.0) n (%)
  Best overall response: NE: 1 (16.7) n (%)
  Best overall response: PD: 1 (16.7) n (%)
  Best overall response: PR: 1 (16.7) n (%)
  Best overall response: SD: 3 (50.0) n (%)
  Immune-related best overall response: CR: 0 (0.0) n (%)
  Immune-related best overall response: NE: 1 (16.7) n (%)
  Immune-related best overall response: PD: 1 (16.7) n (%)
  Immune-related best overall response: PR: 1 (16.7) n (%)
  Immune-related best overall response: SD: 3 (50.0) n (%)
  ORR, % (95% CI): 16.7 (0.4–64.1) %
  ir-ORR, % (95% CI): 16.7 (0.4–64.1) %
[1]; ARRY-382 300 mg, N = 6
  Best overall response: CR: 0 (0.0) n (%)
  Best overall response: NE: 0 (0.0) n (%)
  Best overall response: PD: 3 (50.0) n (%)
  Best overall response: PR: 1 (16.7) n (%)
  Best overall response: SD: 2 (33.3) n (%)
  Immune-related best overall response: CR: 0 (0.0) n (%)
  Immune-related best overall response: NE: 2 (33.3) n (%)
  Immune-related best overall response: PD: 0 (0.0) n (%)
  Immune-related best overall response: PR: 1 (16.7) n (%)
  Immune-related best overall response: SD: 3 (50.0) n (%)
  ORR, % (95% CI): 16.7 (0.4–64.1) %
  ir-ORR, % (95% CI): 16.7 (0.4–64.1) %
[1]; ARRY-382 400 mg, N = 7
  Best overall response: CR: 0 (0.0) n (%)
  Best overall response: NE: 2 (28.6) n (%)
  Best overall response: PD: 5 (71.4) n (%)
  Best overall response: PR: 0 (0.0) n (%)
  Best overall response: SD: 0 (0.0) n (%)
  Immune-related best overall response: CR: 0 (0.0) n (%)
  Immune-related best overall response: NE: 4 (57.1) n (%)
  Immune-related best overall response: PD: 1 (14.3) n (%)
  Immune-related best overall response: PR: 0 (0.0) n (%)
  Immune-related best overall response: SD: 2 (28.6) n (%)
  ORR, % (95% CI): 0.0 (0.0–41.0) %
  ir-ORR, % (95% CI): 0.0 (0.0–41.0) %
[1]; Total, N = 19
  Best overall response: CR: 0 (0.0) n (%)
  Best overall response: NE: 3 (15.8) n (%)
  Best overall response: PD: 9 (47.4) n (%)
  Best overall response: PR: 2 (10.5) n (%)
  Best overall response: SD: 5 (26.3) n (%)
  Immune-related best overall response: CR: 0 (0.0) n (%)
  Immune-related best overall response: NE: 7 (36.8) n (%)
  Immune-related best overall response: PD: 2 (10.5) n (%)
  Immune-related best overall response: PR: 2 (10.5) n (%)
  Immune-related best overall response: SD: 8 (42.1) n (%)
  ORR, % (95% CI): 10.5 (1.3–33.1) %
  ir-ORR, % (95% CI): 10.5 (1.3–33.1) %
[2]
  Median OS: 12.4 (95% CI, 3.6–NR) months
  Median PFS: 1.6 (95% CI, 1.3–4.4) months
  Median irPFS per irRC: 1.5 (95% CI, 1.3–4.3) months
[2]; N = 19
  Best overall response: CR: 0 (0.0) n (%)
  Best overall response: NE: 2 (10.5) n (%)
  Best overall response: PD: 9 (47.4%) n (%) and 9 (47.4) n (%)
  Best overall response: PR: 0 (0.0) n (%)
  Best overall response: SD: 8 (42.1%) n (%) and 8 (42.1) n (%)
  Immune-related best overall response: CR: 0 (0.0) n (%)
  Immune-related best overall response: NE: 11 (57.9) n (%)
  Immune-related best overall response: PD: 1 (5.3) n (%)
  Immune-related best overall response: PR: 0 (0.0) n (%)
  Immune-related best overall response: SD: 7 (36.8) n (%)
[2]; confirmed, N = 19
  ORR, % (95% CI): 0.0 (0.0–17.6) %
  ir-ORR, % (95% CI): 0.0 (0.0–17.6) %
[3]
  Median OS: NR (95% CI, 5.3–NR)
  Median PFS: 2.1 (95% CI, 1.2–4.1) months
  Median irPFS per irRC: 2.5 (95% CI, 1.2–NR) months
[3]; N = 11
  Best overall response: CR: 0 (0.0) n (%)
  Best overall response: NE: 2 (18.2) n (%)
  Best overall response: PD: 5 (45.5%) n (%) and 5 (45.5) n (%)
  Best overall response: PR: 0 (0.0) n (%)
  Best overall response: SD: 4 (36.4%) n (%) and 4 (36.4) n (%)
  Immune-related best overall response: CR: 0 (0.0) n (%)
  Immune-related best overall response: NE: 5 (45.5) n (%)
  Immune-related best overall response: PD: 0 (0.0) n (%)
  Immune-related best overall response: PR: 0 (0.0) n (%)
  Immune-related best overall response: SD: 6 (54.5) n (%)
[3]; confirmed, N = 11
  ORR, % (95% CI): 0.0 (0.0–28.5) %
  ir-ORR, % (95% CI): 0.0 (0.0–28.5) %
[4]; Overall
  RAUC (accumulation ratio), geometric mean (geometric %CV): 2.49 (35.6)
[4]; Overall, n = 15
  Ctrough, geometric mean (geometric %CV): 796 (86.9) ng/mL
  RCmax (accumulation ratio), geometric mean (geometric %CV): 2.06 (41.9)
[4]; PD-1/PD-L1 IR, n = 3
  RAUC (accumulation ratio), geometric mean (geometric %CV): 2.67 (36.2)
[4]; PD-1/PD-L1 IR, n = 6
  Ctrough, geometric mean (geometric %CV): 878 (70.1) ng/mL
  RCmax (accumulation ratio), geometric mean (geometric %CV): 2.52 (39.9)
[4]; PDA, n = 3
  RAUC (accumulation ratio), geometric mean (geometric %CV): 3.41 (23.6)
[4]; PDA, n = 4
  Ctrough, geometric mean (geometric %CV): 1,480 (17.5) ng/mL
  RCmax (accumulation ratio), geometric mean (geometric %CV): 2.07 (53.6)
[4]; prOVCA, n = 4
  RAUC (accumulation ratio), geometric mean (geometric %CV): 1.87 (16.7)
[4]; prOVCA, n = 5
  Ctrough, geometric mean (geometric %CV): 438 (86.5) ng/mL
  RCmax (accumulation ratio), geometric mean (geometric %CV): 1.62 (24.7)
[4]; Cycle 1 day 1, Overall, n = 55
  AUC(0-t): 6310 ng·h/mL
  Cmax: 1270 ng/mL
[4]; [6]
  AUC(0-t): 6320 ng·h/mL
  Cmax: 1240 ng/mL
  Tmax: 1.97 h
[4]; Cycle 1 day 1, PDA, n = 26
  AUC(0-t): 6350 ng·h/mL
  Cmax: 1290 ng/mL
[4]; Cycle 1 day 1, prOVCA, n = 11
  AUC(0-t): 6210 ng·h/mL
  Cmax: 1260 ng/mL
  Tmax: 2 h
[4]; Cycle 2 day 1, Overall, n = 15
  AUC(0-t): 28500 ng·h/mL
  AUC: 30600 ng·h/mL
  Cmax: 2080 ng/mL
[4]; [7]
  AUC(0-t): 26600 ng·h/mL
  AUC: 32100 ng·h/mL
  Cmax: 2130 ng/mL
  Tmax: 2 h
[4]; Cycle 2 day 1, PDA, n = 4
  AUC(0-t): 47100 ng·h/mL
  AUC: 47100 ng·h/mL
  Cmax: 2820 ng/mL
  Tmax: 3.03 h
[4]; Cycle 2 day 1, prOVCA, n = 5
  AUC(0-t): 20700 ng·h/mL
  AUC: 20700 ng·h/mL
  Cmax: 1580 ng/mL
[5]; cycle 1 day 15 compared with cycle 1 day 1
  Change in mean CTX or NTX: no changes
[5]; cycle 1 day 15 versus cycle 1 day 1, P < 0.05
  Increase in mean serum CSF-1: 4.5 fold

— publication PMC9359741 (Clinical Cancer Research, 2022)
